TPT1 inhibitor: C. albicans TPT1 enzyme inhibition; recombinant caTPT1, FP RNA substrate dephosphorylation; inhibition, % at 5 µM; actives 0.81% (n = 300,000);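 active means inhibition above the mean of all tested compounds plus 3 SD, set per screening campaign, cut at about 24% in these data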
CSN inh: blocks human CSN-mediated cullin deneddylation; Q92905; Purified CSN, SCF-Nedd8-OG deneddylation, fluorescence polarization; inhibition, % at 12.5 µM; actives 0.38% (n = 360,000); AID 651999;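 active means pattern-corrected inhibition above about 35%, with an unprinted fluorescence ratio check between 0.5 and 1.5, limit read from the data, passing the limit was not always enough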
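test system = HEK293T-derived human Csn5 enzyme | amount = 0.24 nM Csn5 enzyme, final concentration | medium = Tris/NaCl/DTT buffer, pH 7.5 | schedule = 90 min reaction at room temperature | signal = FP | evaluation = inhibition of Csn5 cleavage, % | compound dosing = single dose of 12.5 µM compound with 0.25% DMSO | probe or stimulus = 10 nM SCFSkp2-Nedd8OG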
IDE cell inh: inhibitors of human insulin-degrading enzyme in cells. P14735. HEK cells, FAbetaB cleavage, fluorescence polarization. inhibition, % at 5.59 µM. actives 0.41% (n = 320,000). AID 434962;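 active means percent inhibition above the average of all tested compounds plus 3 SD, set per screening campaign, cut at about 16% in these data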;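 further: IDE supplied by intact live HEK cells; FP after avidin binding of uncleaved biotin substrate so inhibition keeps polarization high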
Rpn11 inh: blocks the human proteasome subunit Rpn11; human 26S proteasome, Ub4-pepOG fluorescence polarization; 20S core pre-blocked with epoxomicin; inhibition, % at 20 µM; actives 0.59% (n = 360,000);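 active means inhibition at 20 µM, scaled to each plate's controls, above about 33%, limit read from the data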
IDE act: boosts human insulin-degrading enzyme activity in HEK cells. P14735. FAbeta-B cleavage, fluorescence polarization; 0% vehicle, 100% cell-free pure enzyme wells. activation, % at 5.96 µM. actives 0.073% (n = 340,000);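 active means activation above the mean of all tested compounds plus 3 SD, set per screening campaign, cut at about 17% in these data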
HNF4A DNA FP: change in binding of human HNF4 alpha to DNA. actives 0.3% (n = 360,000). activity change, % at 10 µM. HNF4a-FITC DNA binding, fluorescence polarization, 1 h. P41235; in the data active means activity change above about 30%, passing the limit was not always enough
Rpn11 inh conf: confirmation of human proteasome Rpn11 inhibitors | shares compounds with Rpn11 inh | purified human 26S proteasome, Ub4-pepOG fluorescence polarization; proteasome pretreated with epoxomicin | inhibition, % at 20 µM | actives 29% (n = 1,900)
MMP-2 counter: blocks human MMP-2, flagging nonselective RPN11 hits; recombinant MMP-2, FRET peptide cleavage fluorescence; actives 4% (n = 1,900); inhibition, % at 20 µM; shares compounds with Rpn11 inh;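 further: human MMP-2 activated beforehand with APMA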
Target sequence (P08253 whole entry, looked up): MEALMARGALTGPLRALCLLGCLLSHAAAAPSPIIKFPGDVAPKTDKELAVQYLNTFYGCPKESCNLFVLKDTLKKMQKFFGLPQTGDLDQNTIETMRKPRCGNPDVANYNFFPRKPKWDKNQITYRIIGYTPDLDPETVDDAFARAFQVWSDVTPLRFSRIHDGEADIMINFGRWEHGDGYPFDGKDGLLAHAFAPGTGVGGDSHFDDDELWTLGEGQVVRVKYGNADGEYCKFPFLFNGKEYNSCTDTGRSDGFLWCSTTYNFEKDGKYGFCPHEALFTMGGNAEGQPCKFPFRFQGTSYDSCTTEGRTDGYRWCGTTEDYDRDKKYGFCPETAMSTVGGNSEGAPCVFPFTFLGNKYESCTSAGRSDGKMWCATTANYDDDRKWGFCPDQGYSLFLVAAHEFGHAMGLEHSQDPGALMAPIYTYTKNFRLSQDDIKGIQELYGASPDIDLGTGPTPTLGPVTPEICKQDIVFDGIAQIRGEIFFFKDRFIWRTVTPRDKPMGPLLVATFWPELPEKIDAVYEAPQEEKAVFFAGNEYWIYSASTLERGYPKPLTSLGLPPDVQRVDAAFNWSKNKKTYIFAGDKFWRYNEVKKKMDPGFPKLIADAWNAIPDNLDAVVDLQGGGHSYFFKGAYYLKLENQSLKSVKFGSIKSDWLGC
Thrombin FP: counter-screen for RPN11 inhibitors: inhibition of bovine thrombin. shares compounds with Rpn11 inh. bovine thrombin cleavage of Ub4-pepOG, fluorescence polarization. actives 13% (n = 1,900). AID 602333. inhibition, % at 20 µM;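 active means mean inhibition at least 40% at 20 µM, or signal 3 deviations below plate average, so some actives read negative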
Of the large screens only hits and unclear results are named; the others gave an inactive call (follow-up assays come after a bar, where shown). An excerpt weighted towards active compounds, which were near 1.7% of everything screened. Unless noted, no stated cut-off is given here; in the data, active means inhibition above about 40%; inactive means the rest.

CCOc1cc(/C=C2\CN(C)C/C(=C\c3ccc(O)c(OCC)c3)C2=O)ccc1O	none
CN(Cc1ccccc1)C(=O)c1cccc(NC(=O)Cc2ccc(NC(=O)C3CCCN(C(=O)C4CCCC4)C3)cc2)c1 (stereo not given)	none (no result: TPT1 inhibitor, IDE cell inh)
CC(=O)n1cc([C@H]2C=C(C(=O)Nc3ccccc3)O[C@@H](OCc3ccc(CO)cc3)C2)c2ccccc21	Rpn11 inh 42 | Rpn11 inh conf 44 | MMP-2 counter inactive | Thrombin FP inactive
Cc1ccc(-c2csc(NC(=O)c3cccc(C)c3)c2C(=O)O)cc1	none
CCC(CC)C(C(=O)NCc1ccccc1)N1CCN(c2cccc(C)c2C)CC1 (stereo not given)	none (no result: TPT1 inhibitor, IDE cell inh, Rpn11 inh, IDE act)
Cc1ccccc1N(C=O)c1ccccc1C	none (no result: TPT1 inhibitor, IDE cell inh)
CCCC(C)C(=O)Nc1ccc(Cl)cn1 (stereo not given)	Rpn11 inh 32.8 | Rpn11 inh conf inactive | MMP-2 counter inactive | Thrombin FP inactive
CN1/C(=C\C(=S)NC(=O)c2cccc(Br)c2)C(C)(C)c2ccccc21	Rpn11 inh 48 | Rpn11 inh conf inactive | MMP-2 counter inactive | Thrombin FP inactive
CCCCCCSc1cc(-c2nc3cc(C)ccn3c2NC2CCCCC2)ccc1OC	Rpn11 inh 52.5 | Rpn11 inh conf inactive | MMP-2 counter inactive | Thrombin FP inactive
Cc1c(C(=O)NC2CC(C)(C)NC(C)(C)C2)oc2c(Cl)cccc12	none (no result: TPT1 inhibitor, IDE cell inh, IDE act)
NC(=O)c1ccc(NC(=O)c2cnc3ccccc3n2)cc1	none
CC(=O)Nc1ccc(N/C=C/C(=O)c2ccc(Cl)cc2)cc1	Rpn11 inh 98 | Rpn11 inh conf inactive | MMP-2 counter inactive | Thrombin FP inactive
CCCCCCSc1ccc(-c2nc3cc(C)ccn3c2NC2CCCCC2)cc1	Rpn11 inh 58.1 (no result: TPT1 inhibitor) | Rpn11 inh conf inactive | MMP-2 counter inactive | Thrombin FP inactive
CC(C)NC(=O)C1(C)CCN1C(=O)c1ccccc1Oc1ccccc1 (stereo not given)	none (no result: TPT1 inhibitor, IDE cell inh, IDE act)
CC(C)N1CCc2c(sc(NC(=O)c3nc4ccccc4s3)c2C(N)=O)C1	Rpn11 inh 61.2 | Rpn11 inh conf inactive | MMP-2 counter inactive | Thrombin FP inactive
O=C(c1cnn(C(=O)c2ccco2)c1)c1cc(Cl)cc(Cl)c1O	none (no result: TPT1 inhibitor)
C[C@@H]1CN([C@@H](C)CO)C(=O)CCCn2nncc2CO[C@H]1CN(C)C(=O)c1ccccc1	none (no result: TPT1 inhibitor, IDE cell inh, IDE act)
Nc1ccn(CCCNCC(c2ccccc2)c2ccccc2)c(=O)n1	none (no result: TPT1 inhibitor, IDE cell inh, IDE act)
CC1(C)CC(=O)C=C(c2cccc(OC(=O)c3ccc(Br)cc3)c2)C1=O	none (no result: TPT1 inhibitor, IDE cell inh, IDE act)
O=C(O)c1ccc(N=Nc2c(O)ccc3ncccc23)cc1	Rpn11 inh 47, IDE act 39 | Rpn11 inh conf inactive | MMP-2 counter inactive | Thrombin FP inactive
O=C(N/N=C/c1ccc(OC(=O)c2ccc3c(c2)OCO3)cc1)c1cncc(Br)c1	Rpn11 inh active | Rpn11 inh conf inactive | MMP-2 counter inactive | Thrombin FP inactive
C=CCn1sc(=N)c(C#N)c1N	Rpn11 inh 59.6 | Rpn11 inh conf inactive | MMP-2 counter inactive | Thrombin FP inactive
CCc1nnc(NC(=O)CCN2C(=O)/C(=C/c3cc(OC)c(OC)c(OC)c3)SC2=S)s1	Rpn11 inh 48.2 | Rpn11 inh conf inactive | MMP-2 counter inactive | Thrombin FP 42.4
CCc1ccc(N2C(=O)Cc3c2nc(N)c(C#N)c3N)cc1	none
Cc1ccc(CSc2cc(C)[nH]c(=O)n2)cc1	Rpn11 inh 64 | Rpn11 inh conf inactive | MMP-2 counter inactive | Thrombin FP inactive
CCc1ccc(C(O)c2ncc(-c3ccc(Cl)cc3)[nH]2)cc1 (stereo not given)	none (no result: TPT1 inhibitor, IDE cell inh, IDE act)
O=C(Nc1ccccc1)c1cnc2ccccc2n1	Rpn11 inh 127.7 | Rpn11 inh conf inactive | MMP-2 counter inactive | Thrombin FP inactive
COc1ccc(CCNC(=O)c2ccc(NC(=O)CC3SC(N4CCCC4)=NC3=O)cc2)cc1OC (stereo not given)	none (no result: TPT1 inhibitor, IDE cell inh)
COc1ccc(-c2nn(-c3ccccc3)cc2/C=C2/SC(=S)N(CCC(=O)O)C2=O)cc1	none
CCOc1ccc(C(=O)CCC(=O)N2CCC(C(=O)OC)CC2)cc1	Rpn11 inh 48 | Rpn11 inh conf inactive | MMP-2 counter inactive | Thrombin FP inactive
COc1ccc2c(Cl)c(C(=O)N/N=C/c3c(C)[nH]c4ccccc34)sc2c1	Rpn11 inh 72 | Rpn11 inh conf 99 | MMP-2 counter inactive | Thrombin FP 53
COc1cccc(C2c3c(C)nn(-c4ccc([N+](=O)[O-])cc4)c3N=C3C(=O)Nc4ccccc4N32)c1 (stereo not given)	Rpn11 inh 46.3, HNF4A DNA FP 56.9 | Rpn11 inh conf inactive | MMP-2 counter inactive | Thrombin FP inactive
COc1cccc(OC)c1C(=O)NC(=S)Nc1ccc2c(c1)Cc1ccccc1-2	Rpn11 inh active | Rpn11 inh conf inactive | MMP-2 counter inactive | Thrombin FP inactive
COc1cc(-c2noc(CCC(=O)Nc3cccnc3)n2)cc(OC)c1OC	Rpn11 inh 35.9 | Rpn11 inh conf inactive | MMP-2 counter inactive | Thrombin FP inactive
CC1(C)CC(=O)C(N=Nc2ccc(-c3ccccc3)cc2)=C(O)C1	Rpn11 inh 48 | Rpn11 inh conf inactive | MMP-2 counter inactive | Thrombin FP inactive
Cc1ccc(C2CC(c3cccs3)=NN2C(=O)CCl)cc1 (stereo not given)	Rpn11 inh 46 | Rpn11 inh conf inactive | MMP-2 counter inactive | Thrombin FP inactive
CCOC(=O)c1nnn2c1nc(Nc1cccc(C(F)(F)F)c1)c1ccccc12	Rpn11 inh 64 (no result: IDE act) | Rpn11 inh conf inactive | MMP-2 counter inactive | Thrombin FP inactive
COc1cc(-c2nc3cc(C)ccn3c2NC2CCCCC2)ccc1-c1ccc(C(C)=O)cc1	Rpn11 inh 41.7 | Rpn11 inh conf inactive | MMP-2 counter inactive | Thrombin FP inactive
N#Cc1cc(C(=O)c2cc(F)ccc2O)cn(Cc2ccccc2)c1=O	none
CCN(CC)S(=O)(=O)c1ccc(C(=O)OCCN2C(=O)c3cccc4c(N5CCOCC5)ccc(c34)C2=O)cc1	none
COc1ccc(Cc2c(-c3ccc(C#N)cc3)nc3c(Cl)cc(C(F)(F)F)cn23)c(C)c1	none (no result: TPT1 inhibitor, IDE cell inh, Rpn11 inh, IDE act)
O=C(N/N=C/c1ccc(Cl)c([N+](=O)[O-])c1)c1ccc2c(c1)OCCO2	Rpn11 inh 127.1 (no result: TPT1 inhibitor, IDE cell inh) | Rpn11 inh conf inactive | MMP-2 counter 54.4 | Thrombin FP inactive

Bioassay records: PubChem BioAssay, several laboratories
